MT stabilizer: stabilizes microtubules in HeLa cells. HeLa tubulin immunostaining HCS, 24 h; share of cells brighter than vehicle mean+2SD. % tubulin-high responders, % at 10 µM. actives 0.83% (n = 200,000). AID 2205;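 active means plate Z-score above 3 for both tubulin-high and condensed-nucleus cell shares, with cell loss under 80%, at 10 µM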;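 further: anti alpha tubulin signal scored within the nucleus-defined area of each cell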
IEC-6 cytotox: counter-screen for KLF5 inhibitors: cytotoxicity in IEC-6 cells. IEC-6 cytotoxicity, luminescence viability. inhibition, % at 5 µM. actives 0.78% (n = 290,000); in the data active means inhibition above about 22%
b-catenin transl: beta-catenin nuclear translocation modulation. nuclear translocation activity, % at 5 µM. actives 0.3% (n = 190,000). AID 1665. HeLa beta-catenin nuclear translocation, immunofluorescence imaging;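 active means nuclear translocation activity above 50% at 5 µM, with a well cell count of 50 or more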;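 further: per-cell ratio of nuclear to cytoplasmic median beta-catenin stain intensity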
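Test system: human HeLa cells, native beta-catenin. Compound dosing: 5 µM primary single dose, 0.1% DMSO, 0.02–20 µM confirmation series. Incubation: compound exposure 24 h at 37°C. Detection: beta-catenin immunostaining with DAPI counterstain, 20x imaging, 6 fields/well. Read-out basis: Nuclear/cytoplasmic beta-catenin signal ratio, % activation.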
KLF5 inh: suppresses KLF5 promoter-driven expression; DLD-1 KLF5 promoter-luciferase reporter, luminescence; inhibition, % at 5 µM; actives 0.23% (n = 290,000);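 active means inhibition above a per-plate limit of that plate's mean compound inhibition plus 3 SD, cut at about 60% in these data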;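 further: higher means less KLF5 promoter-driven luciferase light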
Ba/F3 V617F tox: lowers viability of Ba/F3 cells expressing EpoR and JAK2V617F; ATP luminescence; inhibition, % at 5.6 µM; actives 1.1% (n = 220,000); AID 1446;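 active means inhibition above the campaign mean plus 3 SD over all tested compounds, cut at about 24% in these data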;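 further: cytokine-independent growth of Ba/F3 cells driven by EpoR plus mutant JAK2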
BaF3 parental: counter-screen for JAK2V617F inhibitors: parental Ba/F3 viability inhibitors. CellTiter-Glo ATP luminescence. inhibition, % at 5.6 µM. actives 1.1% (n = 220,000). AID 1486;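 active means inhibition above a per-campaign cutoff, the mean inhibition of all tested compounds plus 3 SD, cut at about 27% in these data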
BaF3 tox 2: parental Ba/F3 viability inhibition for JAK2V617F counter-screen | shares compounds with Ba/F3 V617F tox | CellTiter-Glo luminescence; cells kept alive by added IL-3 | inhibition, % at 5.6 µM | actives 31% (n = 580) | AID 1520;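 active means cell growth inhibition above the hit limit set in the earlier mutant JAK2 cell screen, cut at about 27% in these data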
JAK2V617F conf: Ba/F3 EpoR-JAK2V617F viability loss, confirmation | shares compounds with Ba/F3 V617F tox | CellTiter-Glo luminescence | inhibition, % at 5.6 µM | actives 66% (n = 580) | AID 1521;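 active means mean inhibition above the hit cutoff derived in the earlier primary screen, cut at about 25% in these data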;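 further: higher means lower luminescence from reduced cell ATP and viability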
Hits are given with their value; n = inactive; x = no result shown. An excerpt weighted towards active compounds, which were near 2.1% of everything screened.

SMILES	MT stabilizer	IEC-6 cytotox	b-catenin transl	KLF5 inh	Ba/F3 V617F tox	BaF3 parental	BaF3 tox 2	JAK2V617F conf
COc1cccc(CN(C(=O)c2cc3ccccc3oc2=O)C2CCS(=O)(=O)C2)c1 (configuration not stated)	x	n	x	n	x	x	x	x
CC1CN(Cc2nc3ccccc3c(=O)[nH]2)CC(C)O1 (configuration not stated)	n	n	n	n	n	n	x	x
CC(C)CNC(=O)COC(=O)CCC(=O)c1ccc(Cl)cc1	n	n	n	n	n	n	x	x
Cc1ccsc1/C=N/NC(=O)Cn1cnc2ccccc21	n	n	n	n	n	n	x	x
COC(=O)c1ccc(CN2CCN(C3CCCC3)C(CCO)C2)cc1 (configuration not stated)	n	n	n	n	n	n	x	x
COc1ccc(OC)c(NC(=O)c2nnn(Cc3ccccc3C)c2N)c1	n	n	x	n	24	n	37	30
Cc1nc([N+](=O)[O-])c(Br)n1Cc1ccccc1	x	n	n	n	36	n	n	46
CN(C)CCCOC(=O)N1c2ccccc2C=Cc2ccccc21	x	n	x	n	x	x	x	x
CCCc1nc([N+](=O)[O-])c(S(=O)(=O)c2ccccc2)n1CC(C)C	n	n	n	n	29	n	n	33
COc1ccc(COc2cc(-c3cccc(OC)c3)nc3ccc(NC(C)=O)cc23)cc1	n	n	x	n	n	n	x	x
CN(Cc1ccccc1)C(=O)COC(=O)c1cncc(Br)c1	n	n	n	n	n	n	x	x
C/C(=N\NC(=O)c1cc(C2CC2)nc2ccccc12)c1ccc(C)s1	n	n	x	n	n	n	x	x
CC(C)(C)c1cc(NC(=O)CCl)n(-c2ccccc2)n1	x	n	n	n	30	n	n	81
CC1CN(Cc2cc(=O)[nH]c(C3CC3)n2)CC(C)O1 (configuration not stated)	n	n	n	n	40	n	n	n
CS(=O)(=O)N1N=C(c2ccccc2)CC1c1ccc2c(c1)OCO2 (configuration not stated)	n	n	n	n	n	n	x	x
COc1ccc(CCC(=O)Nc2cc(Cl)ccc2N2CCN(C)CC2)cc1	n	n	n	n	33	n	n	n
O=C(N/N=C/c1cccs1)c1cc(C2CC2)nc2ccccc12	17	n	61	n	n	n	x	x
O=C(Nc1cccs1)Nc1ccccc1Cl	n	n	x	n	n	n	x	x
CCOC(=O)/C=C/S(=O)(=O)c1ccc(NC(C)=O)cc1	n	n	n	n	58	n	n	24
COc1ccccc1NC(=O)CSc1nnc(C2CCCCC2)n1-c1ccccc1	x	n	n	n	30	n	n	n
O=C(c1csc2ccccc12)N1CCCCCC1	n	n	n	n	28	n	n	36
CCOc1cc(/C=N/N=C(\N)c2nonc2N)cc(Br)c1OCc1cccc2ccccc12	n	n	n	n	n	n	x	x
CCCn1c(CN(Cc2ccccc2)Cc2ccccc2)nc2c1c(=O)n(C)c(=O)n2C	n	n	n	n	n	n	x	x
Cc1ccc(C)c(N2CCN(CCCNC(=O)Cn3cccc3C(=O)c3ccccc3C)CC2)c1	n	n	n	n	41	n	n	29
COC(=O)C1(C)Cc2cc(OC(C)=O)c(OC(C)=O)cc2N1 (configuration not stated)	x	n	n	n	37	n	n	46
Cc1ccc(S(=O)(=O)Nc2ccc(Nc3ccccc3)cc2)cc1	x	n	x	n	x	x	x	x
CCCN1CCN(CCCNC(=O)c2ccc(NC(=O)C3=C(C)OCCS3)cc2)CC1	x	n	x	n	x	x	x	x
